Legend:
Escherichia coli [1] = assay: Antibacterial activity against Escherichia coli 700728 after 18 hrs; assay type: functional; conditions: Escherichia coli, 700728, 18 h
Summary of the method: (§1)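 Broth microdilution in Nutrient Broth No. 2; stocks in ethanol diluted to 0.01–128 µg/ml (triclosan) or 0.25–256 µg/ml (glycosides). Overnight 37 °C NB2 cultures diluted 1 in 10^4 in saline and added to the dilutions. Incubation at 37 °C with agitation, OD read every 15 min; MIC is the lowest concentration preventing any OD rise after 18 h.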

[2] = test system: Salmonella enterica subsp. enterica serovar Abony; assay: Antibacterial activity against Salmonella enterica subspecies enterica serotype Abony NCTC 6017 after 18 hrs; assay type: functional; conditions: NCTC 6017, 18 h; summary of the method: as §1
Staphylococcus aureus [3] = assay: Antibacterial activity against Staphylococcus aureus ATCC 6538P after 18 hrs; assay type: functional; summary of the method: as §1
[4] = Antibacterial activity against Salmonella enterica subspecies enterica serotype Arizonae OCC 706 after 18 hrs; assay type: functional, Salmonella enterica subsp. enterica serovar Arizonae; conditions: OCC 706, 18 h; summary of the method: as §1
Salmonella enteritidis = assay: Antibacterial activity against Salmonella enterica subspecies enterica serotype Enteritidis 13076 after 18 hrs; assay type: functional, Salmonella enterica subsp. enterica serovar Enteritidis; conditions: Salmonella enterica, 13076, 18 h; summary of the method: as §1
Staphylococcus aureus [5] = assay: Antibacterial activity against Staphylococcus aureus ATCC 9144 after 18 hrs; assay type: functional; conditions: ATCC 9144, 18 h; summary of the method: as §1
[6] = test system: Staphylococcus epidermidis; assay: Antibacterial activity against Staphylococcus epidermidis 155 after 18 hrs; assay type: functional; conditions: Staphylococcus epidermidis, 155, 18 h; summary of the method: as §1
Bacillus subtilis = assay: Antibacterial activity against Bacillus subtilis NCTC 10073 after 18 hrs; assay type: functional; conditions: NCTC 10073, 18 h; summary of the method: as §1
Bacillus cereus = assay: Antibacterial activity against Bacillus cereus ATCC 14579 after 18 hrs; assay type: functional; conditions: ATCC 14579, 18 h; summary of the method: as §1
Staphylococcus aureus [7] = assay: Antibacterial activity against Staphylococcus aureus OCC 106 after 18 hrs; assay type: functional; conditions: OCC 106, 18 h; summary of the method: as §1
Staphylococcus aureus [8] = assay: Antibacterial activity against Staphylococcus aureus ATCC 29213 after 18 hrs; assay type: functional; conditions: ATCC 29213, 18 h; summary of the method: as §1
Klebsiella aerogenes [9] = assay: Antibacterial activity against Enterobacter aerogenes ATCC 13048 after 18 hrs; assay type: functional; conditions: ATCC 13048, 18 h; summary of the method: as §1
Serratia marcescens = assay: Antibacterial activity against Serratia marcescens OCC 217 after 18 hrs; assay type: functional; conditions: OCC 217, 18 h; summary of the method: as §1
Proteus mirabilis = assay: Antibacterial activity against Proteus mirabilis ATCC 12453 after 18 hrs; assay type: functional; conditions: ATCC 12453, 18 h; summary of the method: as §1
Escherichia coli [10] = assay: Antibacterial activity against Escherichia coli OCC 122 after 18 hrs; assay type: functional; conditions: OCC 122, 18 h; summary of the method: as §1
Hafnia alvei = assay: Antibacterial activity against Hafnia alvei 13337 after 18 hrs; assay type: functional; conditions: Hafnia alvei, 13337, 18 h; summary of the method: as §1
Cronobacter sakazakii = assay: Antibacterial activity against Cronobacter sakazakii 29544 after 18 hrs; assay type: functional; conditions: Cronobacter sakazakii, 29544, 18 h; summary of the method: as §1
Streptococcus pneumoniae [11] = assay: Antibacterial activity against Streptococcus pneumoniae 6305 after 18 hrs; assay type: functional; conditions: Streptococcus pneumoniae, 6305, 18 h
Summary of the method: (§2)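 Broth microdilution in Nutrient Broth No. 2. Ethanol stocks were diluted in broth to 0.01–128 µg/ml for triclosan and 0.25–256 µg/ml for glycosides. Overnight 37°C NB2 cultures were diluted 1 in 10^4 in saline and added to the wells. Plates were incubated at 37°C with OD read every 15 min after agitation. MIC was the lowest concentration giving no OD increase at 18 h.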

Escherichia coli [12] = assay: Antibacterial activity against Escherichia coli ATCC 35218 after 18 hrs; assay type: functional; conditions: ATCC 35218, 18 h; summary of the method: as §1
Streptococcus viridans = assay: Antibacterial activity against Streptococcus viridans OCC 234 after 18 hrs; assay type: functional; conditions: OCC 234, 18 h; summary of the method: as §2
Citrobacter freundii [13] = assay: Antibacterial activity against Citrobacter freundii OCC 851 after 18 hrs; assay type: functional; conditions: OCC 851, 18 h; summary of the method: as §1
[14] = test system: Staphylococcus saprophyticus; assay: Antibacterial activity against Staphylococcus saprophyticus ATCC 15305 after 18 hrs; assay type: functional; conditions: ATCC 15305, 18 h; summary of the method: as §2
[15] = Antibacterial activity against Salmonella enterica subspecies enterica serotype Nottingham NCTC 7832 after 18 hrs; assay type: functional, Salmonella enterica subsp. enterica serovar Nottingham; conditions: NCTC 7832, 18 h; summary of the method: as §1
Staphylococcus aureus [16] = assay: Antibacterial activity against Staphylococcus aureus ATCC 25923 after 18 hrs; assay type: functional; conditions: ATCC 25923, 18 h; summary of the method: as §1
Escherichia coli [17] = assay: Antibacterial activity against Escherichia coli ATCC 10536 after 18 hrs; assay type: functional; conditions: ATCC 10536, 18 h; summary of the method: as §1
[18] = Antibacterial activity against Enterobacter cloacae ATCC 13047 after 18 hrs; assay type: functional, Enterobacter cloacae subsp. cloacae; conditions: ATCC 13047, 18 h; summary of the method: as §1
Aeromonas hydrophila = assay: Antibacterial activity against Aeromonas hydrophila OCC 778 after 18 hrs; assay type: functional; conditions: OCC 778, 18 h; summary of the method: as §1
[19] = test system: Staphylococcus epidermidis; assay: Antibacterial activity against Staphylococcus epidermidis ATCC 12228 after 18 hrs; assay type: functional; conditions: ATCC 12228, 18 h; summary of the method: as §1
[20] = test system: Staphylococcus haemolyticus; assay: Antibacterial activity against Staphylococcus haemolyticus OCC 2223 after 18 hrs; assay type: functional; conditions: OCC 2223, 18 h; summary of the method: as §2
Escherichia coli [21] = assay: Antibacterial activity against Escherichia coli ATCC 8739 after 18 hrs; assay type: functional; conditions: ATCC 8739, 18 h; summary of the method: as §1
[22] = test system: Staphylococcus epidermidis; assay: Antibacterial activity against Staphylococcus epidermidis ATCC 14990 after 18 hrs; assay type: functional; conditions: ATCC 14990, 18 h; summary of the method: as §1
[23] = Antibacterial activity against Salmonella enterica subspecies enterica serotype Infantis OCC 2133 after 18 hrs; assay type: functional, Salmonella enterica subsp. enterica serovar Infantis; conditions: OCC 2133, 18 h; summary of the method: as §1
Staphylococcus aureus [24] = assay: Antibacterial activity against Staphylococcus aureus OCC 104 after 18 hrs; assay type: functional; conditions: OCC 104, 18 h; summary of the method: as §1
Salmonella typhimurium = assay: Antibacterial activity against Salmonella enterica subspecies enterica serotype typhimurium ATCC 14028 after 18 hrs; assay type: functional, Salmonella enterica subsp. enterica serovar Typhimurium; conditions: ATCC 14028, 18 h; summary of the method: as §1
Enterococcus faecalis [25] = assay: Antibacterial activity against Enterococcus faecalis ATCC 29212 after 18 hrs; assay type: functional; conditions: ATCC 29212, 18 h; summary of the method: as §1
Streptococcus pyogenes = assay: Antibacterial activity against Streptococcus pyogenes ATCC 19615 after 18 hrs; assay type: functional; conditions: ATCC 19615, 18 h; summary of the method: as §2
Escherichia hermannii = assay: Antibacterial activity against Escherichia hermannii 33650 after 18 hrs; assay type: functional; conditions: Atlantibacter hermannii, 33650, 18 h; summary of the method: as §1
Escherichia coli [26] = assay: Antibacterial activity against Escherichia coli ATCC 25922 after 18 hrs; assay type: functional; conditions: ATCC 25922, 18 h; summary of the method: as §1
Streptococcus pneumoniae [27] = assay: Antibacterial activity against Streptococcus pneumoniae ATCC 49619 after 18 hrs; assay type: functional; conditions: ATCC 49619, 18 h; summary of the method: as §2
Escherichia coli [28] = assay: Antibacterial activity against Escherichia coli NCTC 13216 after 18 hrs; assay type: functional; conditions: NCTC 13216, 18 h; summary of the method: as §1
[29] = Antibacterial activity against Salmonella enterica subspecies enterica serotype Virchow NCTC 5742 after 18 hrs; assay type: functional, Salmonella enterica subsp. enterica serovar Virchow; conditions: NCTC 5742, 18 h; summary of the method: as §1
[30] = Antibacterial activity against Salmonella enterica subspecies enterica serotype Pullorum OCC 273 after 18 hrs; assay type: functional, Salmonella enterica subsp. enterica serovar Pullorum; conditions: OCC 273, 18 h; summary of the method: as §1
[31] = Antibacterial activity against Salmonella enterica subspecies enterica serotype Indiana OCC 597 after 18 hrs; assay type: functional, Salmonella enterica subsp. enterica serovar Indiana; conditions: OCC 597, 18 h; summary of the method: as §1
Enterococcus faecium = assay: Antibacterial activity against Enterococcus faecium ATCC 19434 after 18 hrs; assay type: functional; conditions: ATCC 19434, 18 h; summary of the method: as §1
Streptococcus agalactiae = assay: Antibacterial activity against Streptococcus agalactiae OCC 182 after 18 hrs; assay type: functional; conditions: OCC 182, 18 h; summary of the method: as §2
Staphylococcus aureus [32] = assay: Antibacterial activity against Staphylococcus aureus ATCC 6538 after 18 hrs; assay type: functional; conditions: ATCC 6538, 18 h; summary of the method: as §1
Enterococcus faecalis [33] = assay: Antibacterial activity against Enterococcus faecalis ATCC 33186 after 18 hrs; assay type: functional; conditions: ATCC 33186, 18 h; summary of the method: as §1
Klebsiella pneumoniae [34] = assay: Antibacterial activity against Klebsiella pneumoniae ATCC 10031 after 18 hrs; assay type: functional; conditions: ATCC 10031, 18 h; summary of the method: as §1
[35] = Antibacterial activity against Salmonella enterica subspecies enterica serotype Poona NCTC 4840 after 18 hrs; assay type: functional, Salmonella enterica subsp. enterica serovar Poona; conditions: NCTC 4840, 18 h; summary of the method: as §1
Escherichia coli [36] = assay: Antibacterial activity against Escherichia coli ATCC 11775 after 18 hrs; assay type: functional; summary of the method: as §1
Proteus vulgaris = assay: Antibacterial activity against Proteus vulgaris OCC 195 after 18 hrs; assay type: functional; conditions: OCC 195, 18 h; summary of the method: as §1
[37] = Antibacterial activity against Salmonella enterica subspecies enterica serotype Dublin OCC 627 after 18 hrs; assay type: functional, Salmonella enterica subsp. enterica serovar Dublin; conditions: OCC 627, 18 h; summary of the method: as §1
Klebsiella pneumoniae [38] = assay: Antibacterial activity against Klebsiella pneumoniae ATCC 13883 after 18 hrs; assay type: functional; conditions: ATCC 13883, 18 h; summary of the method: as §1
Citrobacter freundii [39] = assay: Antibacterial activity against Citrobacter freundii 8090 after 18 hrs; assay type: functional; conditions: Citrobacter freundii, 8090, 18 h; summary of the method: as §1
Pseudomonas aeruginosa = assay: Antibacterial activity against Pseudomonas aeruginosa ATCC 27853 after 18 hrs; assay type: functional; conditions: ATCC 27853, 18 h; summary of the method: as §1
Klebsiella aerogenes [40] = assay: Antibacterial activity against Klebsiella aerogenes NCTC 8167 after 18 hrs; assay type: functional; conditions: NCTC 8167, 18 h; summary of the method: as §1
Staphylococcus aureus [41] = assay: Antibacterial activity against Staphylococcus aureus NCTC 13758 after 18 hrs; assay type: functional; conditions: NCTC 13758, 18 h; summary of the method: as §1

Measured: MIC

Oc1cc(Cl)ccc1Oc1ccc(Cl)cc1Cl [TRICLOSAN]
0.1 to 0.5 µg/mL: Escherichia coli [1] | Escherichia coli [10] | Escherichia coli [12] | Escherichia coli [17] | Escherichia coli [21] | Escherichia coli [26] | Escherichia coli [28] | Escherichia coli [36]
32 µg/mL: Pseudomonas aeruginosa
0.01 µg/mL: Staphylococcus aureus [3] | Staphylococcus aureus [5] | [6] | Staphylococcus aureus [7] | Staphylococcus aureus [8] | [14] | Staphylococcus aureus [16] | [19] | [20] | [22] | Staphylococcus aureus [24] | Staphylococcus aureus [32] | Staphylococcus aureus [41]
4 µg/mL: Streptococcus viridans | Enterococcus faecium | Streptococcus agalactiae
0.1 µg/mL: Hafnia alvei | Klebsiella pneumoniae [34] | Klebsiella pneumoniae [38]
64 µg/mL: Serratia marcescens
0.5 to 1 µg/mL: [2] | [4] | Salmonella enteritidis | [15] | [23] | Salmonella typhimurium | [29] | [30] | [31] | [35] | [37]
8 µg/mL: Aeromonas hydrophila | Enterococcus faecalis [25] | Enterococcus faecalis [33]
0.5 µg/mL: Klebsiella aerogenes [9] | Proteus mirabilis | Cronobacter sakazakii | Citrobacter freundii [13] | [18] | Escherichia hermannii | Proteus vulgaris | Citrobacter freundii [39] | Klebsiella aerogenes [40]
1 µg/mL: Bacillus subtilis | Streptococcus pneumoniae [11] | Streptococcus pyogenes | Streptococcus pneumoniae [27]
2 µg/mL: Bacillus cereus

Source: ChEMBL document CHEMBL4325893, “Synthesis and antibacterial profiles of targeted triclosan derivatives” (2019)
